Legend:
[1] = intravenously administered; cited from earlier work
[2] = after intratumor injections; cited from earlier work
[3] = Chemical hydrolysis of cycloSal phosphate triesters in phosphate buffer; type: physicochemical; settings: phosphate buffer 50 mM, pH 7.3, 37°C, ~15% acetonitrile
[4] = test system: LS 174T colorectal adenocarcinoma cells; assay: Clonogenic survival and cell-retained 125I; type: cell-based, human; settings: 4 h, 185 kBq/mL
Method in brief: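 LS 174T cells (2×10⁶ per T75) attached ~18 h, then exposed 4 h at 37°C to radiolabeled compound (185 kBq) or to nonradioactive medium for controls. Cells were washed, trypsinized and counted for viability. 1 mL of a 1×10⁶ cells/mL suspension was gamma-counted for cell-associated ¹²⁵I. Cells were plated in duplicate T25 flasks at 1,000, 500 and 100 cells/flask. Methanol-fixed colonies were scored after three weeks. Surviving fraction is treated/control colonies.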

OVCAR-3 cells [5] = assay: Concentration-dependent uptake; type: cell-based, human; settings: OVCAR-3, 3 h exposure, estimated
LS 174T cells [6] = assay: Concentration-dependent uptake; type: cell-based, human; settings: 3 h exposure, estimated
[7] = test system: U-87 MG glioblastoma cells; assay: Clonogenic survival; type: cell-based, human; settings: U-87, after eight weeks in culture
OVCAR-3 cells [8] = assay: Subcellular distribution of 125I-labeled reagents; type: cell-based, human; settings: for ^125I in cytoplasm, 24 hours / ^125I in nucleus, 24 hours: 1 h incubation then 24 h in fresh nonradioactive medium; for ^125I in cytoplasm, 1 hour / ^125I in nucleus, 1 hour: 1 h incubation, 55.5 kBq/mL
Method in brief: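 OVCAR-3 cells were kept in RPMI-1640 with insulin, 2 mM L-glutamine and 20% FBS and expanded as intraperitoneal xenografts in athymic nude mice. Cells in six T150 flasks attached overnight, then were exposed 1 h to ¹²⁵I compound (55.5 kBq/mL). Three flasks were processed immediately and three after 24 h in fresh medium. Cells were trypsinized, counted, fractionated into nuclear/cytoplasmic compartments and gamma-counted.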

[9] = test system: LS 174T and OVCAR-3 cancer cell lines; assay: Uptake kinetics, cell-associated activity after 3 h; type: cell-based, human; settings: after 3 h incubation
Method in brief: (§1)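 Cells were plated at 2×10⁵/well in 6-well plates in 3 mL growth medium: OVCAR-3 in RPMI-1640 with 20% FBS, LS 174T in EMEM with 10% FBS. After 24 h, radiolabeled compound (~13.6–46.9 kBq/mL) was added at staggered times, up to 360 min, in triplicate. Medium was gamma-counted for radioactive concentration. Cells were washed twice with ice-cold PBS, trypsinized and gamma-counted for cell-associated activity.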

human BChE = human BChE (Homo sapiens, UniProt P06276); assay: Gel electrophoresis/autoradiography of radioactive compounds with BChE; type: binding; settings: BChE 0.02 U or increasing activities, 30 min
Method in brief: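 Radioactive compounds with human BChE were run on native and nonreducing SDS-PAGE gels at constant 150 V or 190 V for 1 h. Gels were exposed to autoradiography film at −80°C for 1–48 h, depending on applied radioactivity. Native gels were stained for BChE activity with 1 mM butyrylthiocholine iodide as substrate (Karnovsky–Roots method).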

U-87 MG cells = assay: Subcellular distribution and DNA retention of 125I; type: cell-based, human
Method in brief: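 U-87 MG cells (~1×10⁶ per T75, EMEM with 10% FBS) were grown 24 h, then given radiolabeled compound for 1 h. They were processed immediately or after 24 h in fresh nonradioactive medium. Pellets (1,000 rpm, 4°C, 15 min) were fractionated with nuclear/cytoplasmic extraction reagents into cytoplasm, soluble nuclear and DNA fractions, which were gamma-counted. DNA-bound ¹²⁵I was also measured after genomic-tip DNA isolation. Longer exposures of 40–144 h were also run.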

LS 174T cells [10] = assay: Uptake kinetics; type: cell-based, human
OVCAR-3 cells [11] = assay: Uptake kinetics; type: cell-based, human
Method in brief: as §1

[12] = Lipophilicity, shake-tube method n-octanol/phosphate buffered saline; type: physicochemical; settings: n-octanol / phosphate buffered saline 10 mM, pH 6.8

human BChE, sequence (P06276 29-602): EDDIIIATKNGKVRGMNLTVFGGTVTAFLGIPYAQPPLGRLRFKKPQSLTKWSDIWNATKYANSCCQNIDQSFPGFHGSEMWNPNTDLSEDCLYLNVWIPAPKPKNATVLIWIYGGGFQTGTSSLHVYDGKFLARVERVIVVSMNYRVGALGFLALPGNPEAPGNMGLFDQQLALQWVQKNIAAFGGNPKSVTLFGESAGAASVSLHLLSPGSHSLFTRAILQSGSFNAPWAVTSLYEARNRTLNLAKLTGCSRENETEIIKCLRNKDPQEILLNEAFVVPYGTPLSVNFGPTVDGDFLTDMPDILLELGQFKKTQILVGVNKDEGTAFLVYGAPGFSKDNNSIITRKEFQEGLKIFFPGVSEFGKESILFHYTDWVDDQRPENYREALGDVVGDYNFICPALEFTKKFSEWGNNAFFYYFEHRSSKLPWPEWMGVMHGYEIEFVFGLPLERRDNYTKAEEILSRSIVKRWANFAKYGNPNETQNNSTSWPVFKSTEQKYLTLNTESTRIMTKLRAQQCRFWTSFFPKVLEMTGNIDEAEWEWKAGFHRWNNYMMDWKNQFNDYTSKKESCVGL

SMILES: O=c1[nH]c(=O)n([C@H]2C[C@H](O)[C@@H](CO)O2)cc1[125I] [^125IUdR, 5-[^125I]Iodo-2′-deoxyuridine]
- time to destruction in circulation [1]: within a few min
- injected ^125IUdR associated with one gram of tumor [2]: ~ 0.02%
- tumor uptake, range [2]: 0.001–0.06 % ID/g

SMILES: Cc1cccc2c1OP(=O)(OC[C@H]1O[C@@H](n3cc([125I])c(=O)[nH]c3=O)C[C@@H]1O)OC2 (some centres unmarked) [7b-fast, 5-[^125I]-Iodo-5′-O-cyclo(3-methylSaligenyl)-2′-deoxyuridine Monophosphate]
- k (rate of hydrolysis) [3]: 0.000544 min⁻¹
- 125I retained per cell [4]: 0.196 (0.06) mBq ^125I/cell

SMILES: O=c1[nH]c(=O)n([C@H]2C[C@H](O)[C@@H](COP3(=O)OCc4ccccc4O3)O2)cc1[125I] (some centres unmarked) [6b-fast, 5-[^125I]-Iodo-5′-O-cycloSaligenyl-2′-deoxyuridine Monophosphate]
- Bmax (OVCAR-3 cells [5]): ~ 7,400 molecules/cell
- k (rate of hydrolysis) [3]: 0.00225 min⁻¹
- Bmax (LS 174T cells [6]): ~ 1,300 molecules/cell
- colony formation [7]: failed to produce any colonies

SMILES: CC(C)(C)c1cc(C(C)(C)C)c2c(c1F)COP(=O)(OC[C@H]1O[C@@H](n3cc([125I])c(=O)[nH]c3=O)C[C@@H]1O)O2 (some centres unmarked) [8b-slow, 5-[^125I]-Iodo-5′-O-[cyclo-3,5-di-(tert-butyl)-6-fluoroSaligenyl]-2′-deoxyuridine Monophosphate]
- ^125I in cytoplasm, 24 hours (OVCAR-3 cells [8]): 2.8 (0.7) cpm/10^3 cells (std dev)
- ^125I in nucleus, 24 hours (OVCAR-3 cells [8]): 91.6 (5.7) cpm/10^3 cells (std dev)
- ^125I in cytoplasm, 1 hour (OVCAR-3 cells [8]): 87.3 (7.5) cpm/10^3 cells (std dev)
- ^125I in nucleus, 1 hour (OVCAR-3 cells [8]): 7.8 (0.6) cpm/10^3 cells (std dev)
- cell associated activity relative to the corresponding 6b diastereomer [9]: ~ 180 ×
- cell associated activity relative to the corresponding 7b diastereomer [9]: 35 ×
- binding to BChE on gel autoradiograph (human BChE): BChE activity-dependent binding

SMILES: CC(C)(C)c1cc(C(C)(C)C)c2c(c1F)COP(=O)(OC[C@H]1O[C@@H](n3cc([125I])c(=O)[nH]c3=O)C[C@@H]1F)O2 (some centres unmarked) [24b-slow, 5-[^125I]-Iodo-5′-O-[cyclo-3,5-Di-(tert-butyl)-6-fluoroSaligenyl]-3′-fluoro-2′,3′-dideoxyuridine]
- k (rate of hydrolysis) [3]: 0.000224 min⁻¹
- uptake and retention lower in the cytoplasm, nucleus and DNA (U-87 MG cells; U-87 MG, 1 h treatment): ~ 20 ×
- presence in intracellular compartments at 24 h (U-87 MG cells; U-87 MG, 24 h in fresh medium): practically undetectable
- binding to BChE on gel autoradiograph (human BChE): BChE activity-dependent binding

SMILES: Cc1cccc2c1OP(=O)(OC[C@H]1O[C@@H](n3cc([125I])c(=O)[nH]c3=O)C[C@@H]1O)OC2 (some centres unmarked) [7b-slow, 5-[^125I]-Iodo-5′-O-cyclo(3-methylSaligenyl)-2′-deoxyuridine Monophosphate]
- ratio of slow to fast uptake (LS 174T cells [10]; after 6 h): 3.0
- k (rate of hydrolysis) [3]: 0.000463 min⁻¹
- 125I retained per cell [4]: 0.566 (0.333) mBq ^125I/cell
- surviving fraction [4]: 0.63 (0.22) mBq
- cell-associated radioactivity, OVCAR-3 compared to LS 174T (OVCAR-3 cells [11]): 1.7 ×
- ratio of slow to fast uptake (OVCAR-3 cells [11]; OVCAR-3, after 6 h): 3.5
- ^125I in cytoplasm, 24 hours (OVCAR-3 cells [8]): 1.8 (0.6) cpm/10^3 cells (std dev)
- ^125I in nucleus, 24 hours (OVCAR-3 cells [8]): 29.3 (7.0) cpm/10^3 cells (std dev)
- ^125I in cytoplasm, 1 hour (OVCAR-3 cells [8]): 13.0 (1.3) cpm/10^3 cells (std dev)
- ^125I in nucleus, 1 hour (OVCAR-3 cells [8]): 5.4 (0.4) cpm/10^3 cells (std dev)

SMILES: O=c1[nH]c(=O)n([C@H]2C[C@H](O)[C@@H](COP3(=O)OCc4ccccc4O3)O2)cc1[125I] (some centres unmarked) [6b-slow, 5-[^125I]-Iodo-5′-O-cycloSaligenyl-2′-deoxyuridine Monophosphate]
- Bmax (OVCAR-3 cells [5]): > 50,000 molecules/cell
- Log P [12]: 0.66 (± 0.03)
- uptake ratio of slow to fast diastereomer (LS 174T cells [10]; after 90 min): ~ 1.7
- uptake rate, slow relative to fast diastereomer (LS 174T cells [10]; up to 90 min): 4.6 ×
- k (rate of hydrolysis) [3]: 0.00152 min⁻¹
- uptake ratio of slow to fast diastereomer (OVCAR-3 cells [11]; OVCAR-3, after 90 min): ~ 1.7
- uptake rate, slow relative to fast diastereomer (OVCAR-3 cells [11]; OVCAR-3, up to 90 min): 6.5 ×
- Bmax (LS 174T cells [6]): ~ 6,800 molecules/cell
- ^125I in cytoplasm, 24 hours (OVCAR-3 cells [8]): 6.0 (0.7) cpm/10^3 cells (std dev)
- ^125I in nucleus, 24 hours (OVCAR-3 cells [8]): 31.3 (6.0) cpm/10^3 cells (std dev)
- ^125I in cytoplasm, 1 hour (OVCAR-3 cells [8]): 14.8 (6.8) cpm/10^3 cells (std dev)
- ^125I in nucleus, 1 hour (OVCAR-3 cells [8]): 4.9 (2.5) cpm/10^3 cells (std dev)
- 125I accumulated in DNA (U-87 MG cells; U-87, 40-h incubation, 19.6 kBq/mL, genomic tips method): 1.18 (0.11) mBq ^125I/cell
- colony formation [7]: failed to produce any colonies

Reference: publication PMC3328401 (Journal of Medicinal Chemistry, 2012)
